Arrestin-AP2 inh: blocks beta-arrestin peptide binding to AP2 adaptin; FITC-arrestin peptide / GST-AP2 beads, flow cytometry; AP2 beta2 appendage carries R879A mutation; inhibition, % at 10 µM; 340,000 tested, 0.31% active; AID 504490;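 active means inhibition above a set limit, near 3 SD of compounds lacking own fluorescence, cut at about 54% in these data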;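 further: plate controls were DMSO wells for no effect and 5 µM unlabelled arrestin peptide for full effect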
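System: GST-AP2 R879A glutathione beads | Also added: FITC-arrestin peptide, 50 nM | Times: 12 min plus 1 h, RT | Signal: Bead flow cytometry, FITC channel | Buffer or medium: PBS with 0.05% Tween 20 and 0.1% BSA | Read-out basis: Percent drop in bead-associated FITC signal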
Cardio protect: myocardial damage modulation in H9c2 cells | H9c2 cardiomyocytes, H2O2 injury protection, ATPLite, 2 h | protection from H2O2 cell death, % at 20 µM | 360,000 tested, 0.63% active | AID 588492;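 active means compounds giving at least 50% protection of heart cells from peroxide-induced death in the single-dose screen, raw or plate-pattern-corrected value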;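 further: 0% = DMSO wells with peroxide and 100% = DMSO wells without peroxide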
FAS-TE inh: inhibitors of human fatty acid synthase thioesterase domain; P49327; recombinant FAS-TE, OMFH fluorogenic substrate, fluorescence endpoint; inhibition, % at 15 µM; 360,000 tested, 0.67% active; AID 602261;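 active means compounds whose normalised, plate-corrected inhibition of enzyme fluorescence in the single-dose primary screen is 50% or more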;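 further: 0% = DMSO with enzyme and 100% = substrate without enzyme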
SENP1 FRET inh: blocks the human SENP1 SUMO protease catalytic domain; 360,000 tested, 0.21% active; Q9P0U3; recombinant SENP1 catalytic domain, CyPet-SUMO1-YPet FRET cleavage; inhibition, % at 10 µM;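 active means inhibition at least 30% at 10 µM, raw YFP signal under a set limit, fluorescence ratio 0.5 to 1.5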;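 further: 0% = enzyme with DMSO and 100% = no enzyme wells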
Target sequence (Q9P0U3 419-644 limits assumed): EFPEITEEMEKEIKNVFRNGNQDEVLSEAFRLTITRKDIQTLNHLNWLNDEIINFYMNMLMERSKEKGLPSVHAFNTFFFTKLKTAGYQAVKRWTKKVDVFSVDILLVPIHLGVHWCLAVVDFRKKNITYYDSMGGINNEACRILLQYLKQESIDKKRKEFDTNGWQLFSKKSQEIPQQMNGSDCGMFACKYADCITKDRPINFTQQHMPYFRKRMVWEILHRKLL
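Material: hSENP1 catalytic domain, recombinant; medium: Tris pH 8 with BME, BSA, NP40 and catalase; compound: single concentration of 10 µM compound, 0.5% DMSO final; technique: FRET read of cyan and yellow fluorescence; timing: 50 min enzyme reaction, room temperature, light-protected; reagent: SFCypet-SUMO1-SFYpet substrate at 25 nM; control set: no-enzyme low, enzyme-DMSO high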
GRIN3A LBD mod: modulates the human NR3A ligand-binding domain. NR3A LBD differential scanning fluorimetry, Tm shift; 0% = protein alone, 100% = glycine-bound protein. 340,000 tested, 2.5% active. Tm shift relative to glycine control, % at 25 µM;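 active means melting temperature shift of at least 10% of the positive control shift, at one fixed dose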
iPSC survival up: increases survival of single human iPS cells; hiPSC single-cell survival, ATPlite luminescence; 100% = ROCK inhibitor wells, 0% = DMSO; survival enhancement, % at 20 µM; 360,000 tested, 0.044% active; in the data active means survival enhancement above about 18%;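 further: cells exposed to compounds for 16 hours before the ATP read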
Numbers without * were called inactive; . = no result given. Shown are actives, neighbours in structure and some others; about 4% of the full set was active somewhere.

SMILES	Arrestin-AP2 inh	Cardio protect	FAS-TE inh	SENP1 FRET inh	GRIN3A LBD mod	iPSC survival up
COc1ccc(S(=O)(=O)N(C)CC(=O)NCCC2=CCCCC2)cc1OC	0	-4	-2	4	13*	-1
C[C@H](O)[C@@H]1C(=O)N2CCc3c([nH]c4ccccc34)[C@@H]2C[C@@H]1N(C)Cc1ccc(Cl)cc1	.	-12	22	-76	.	1
NS(=O)(=O)c1cccc(NC(=O)COC(=O)CCC(=O)c2cccs2)c1	19	-1	-6	6	2	1
CC1(C(=O)NS(=O)(=O)c2cccc(C#N)c2)CCN1C(=O)C1(c2ccccc2)CC1 (configuration not stated)	.	4	-6	2	.	1
O=C(NN=Cc1cccc([N+](=O)[O-])c1)c1cc(-c2cccnc2)nc2ccccc12	18	51*	27	1	-4	0
O=C(CN1CCN(c2ccccc2O)CC1)Nc1cc(S(=O)(=O)N2CCCC2)ccc1Cl	8	-7	14	0	0	0
CCOC(=O)C1=c2/c(=C/c3ccncc3)c(N)c(C(=O)OC)n2C(=O)C(c2ccncc2)S1 (configuration not stated)	-17	55*	2	3	-2	1
COc1ccc(NC(=O)COc2coc(CN3CCc4ccccc4C3)cc2=O)cc1	-17	1	-6	-3	1	0
CCOc1cccc(C(=O)Nc2ccc(NC(=O)c3ccccc3)c(C)c2)c1	19	4	7	1	0	0
Cc1cc2nc(-c3nnnn3-c3c(C)cccc3C)c(=O)[nH]c2cc1C	.	.	0	-24	.	1
COc1cccc(Cn2c3ccc(NC(=O)CCc4ccc(F)cc4)cc3c(=O)n2C)c1	.	-2	2	4	.	-2
CC(=O)Nc1cc(-c2ccccc2)cn2c(-c3cccc(C(C)=O)c3)cnc12	.	51*	16	-11	.	-1
COc1cc(C=C2C(=O)C=CC2=O)ccc1O	.	.	-2	2	.	5
OC(Cc1ccccc1)c1ncc(-c2ccc3ccccc3c2)[nH]1 (configuration not stated)	.	-3	8	-8	.	-1
CCc1nc2ccc(C(=O)Nc3cccc(OC)c3)cn2c1N(C)Cc1ccc(OC)cc1	.	18	17	-39	.	3
CCN(C[C@H]1N[C@@](CC)(C(=O)OC)[C@H]2C(=O)N(C)C(=O)[C@@H]12)S(=O)(=O)c1ccc(C(C)(C)C)cc1	34	-2	-9	-1	18*	-2
Cc1cc(N=CC2=C(O)CC(C)(C)CC2=O)no1	1	9	-5	2	6	5
COc1ccc(Cl)cc1NC(=O)c1cc(-c2cc(C)ccc2O)n[nH]1	26	5	-9	2	300*	1
CC(=O)Nc1ccc(S(=O)(=O)N(C)CC(=O)OCC(=O)N2CCCCC2)cc1	-9	4	-8	1	-1	0
CC(C)(C)c1ccc(C(=O)CC(=O)c2cc(Cl)ccc2O)cc1	-2	8	14	3	0	0
COc1cc(/C=N/NC(=O)c2cccnc2)ccc1OS(=O)(=O)c1ccc(F)cc1	0	85*	4	4	-1	-1
COc1ccc2c(c1)c(CC(=O)NCc1cc([N+](=O)[O-])ccc1O)c(C)n2C(=O)c1ccc(Cl)cc1	-2	-4	15	1	24*	0
O=C(Cc1ccccc1)N1CCN(S(=O)(=O)c2cccc([N+](=O)[O-])c2)CC1	27	2	2	2	-1	-2
COc1ccc(CCNC(=O)/C(C#N)=C/c2ccc(OCC(=O)NCC3CCCO3)cc2)cc1OC (configuration not stated)	1	44	-4	-1	14*	-2
NS(=O)(=O)c1ccc(NC(=O)COC(=O)c2cn(-c3ccccc3)nc2-c2ccccc2)cc1	0	-1	-4	2	22*	0
SMILES	Arrestin-AP2 inh	Cardio protect	FAS-TE inh	SENP1 FRET inh	GRIN3A LBD mod	iPSC survival up
Cc1[nH]n(-c2ccccc2)c(=O)c1N=Nc1ccccc1O	33	16	22	11	10*	0
Cc1nn(-c2ccccc2)c(C)c1/C=N/NC(=O)c1cc(C2CC2)[nH]n1	25	60*	-5	2	-1	5
CCCCN1C(=O)CC2CCOC21C (configuration not stated)	.	-5	-12	2	.	0
COc1ccc(CNCCS(=O)(=O)NN2CCOCC2)cc1	-15	9	-12	2	17*	6
Cc1c(C(=O)NCc2cccc(C(F)(F)F)c2)sc(=O)n1Cc1ccc(C(=O)N(C)C)cc1	.	-2	-5	-1	.	-1
CCc1ccc(NC(=O)NNC(=O)c2cc3ccccc3cc2O)cc1	-15	5	-2	13	10*	4
O=C(Cc1ccc(Cl)cc1)Nc1ccc(S(=O)(=O)N2CCOCC2)cc1	4	-2	-2	4	-2	0
O=C1[C@H]2[C@@H](c3ccc(C(F)(F)F)cc3)N[C@]3(CCCN(Cc4ccc(F)cc4)C3=O)[C@H]2C(=O)N1Cc1ccccc1	.	67*	31	1	.	-1
O=C(COc1cccc([N+](=O)[O-])c1)NN1C(=O)c2ccccc2C1=O	23	-4	5	0	546*	0
N=C1/C(=C\c2ccc(-c3cccc(Cl)c3)o2)C(=O)N=C2SC=C(c3ccccc3)N12	10	3	16	-25	13*	0
Cc1c(C(=O)NC(=S)Nc2ccc(NC(=O)c3cccs3)cc2)cccc1[N+](=O)[O-]	12	4	24	-1	11*	-1
O=C(Oc1ccc(C(=S)N2CCCCC2)cc1)c1ccccc1	9	6	7	-1	1	0
O=C(Nc1cccc(F)c1)c1cccnc1NCCc1ccccc1	17	-2	29	-1	17*	1
COc1ccc(-c2csc(NC(=O)CN3C(=O)C4CCCCC4C3=O)n2)cc1OC (configuration not stated)	17	11	9	0	12*	0
COc1ccc(C(=O)Nc2ccc3c(c2)OCCO3)cc1Br	9	-16	5	2	5	-1
CCN(CC)c1ccc(/C=N/NC(=O)c2c[nH]c3ccccc23)cc1	-4	-1	4	-24	9	-1
Cc1ccc(NC(=O)Nc2nnc(-c3ccncc3)s2)cc1C	-29	-24	2	-32	9	1
Cc1cc(NCc2ccccn2)ccc1Br	19	-7	-1	-7	11*	-1
COc1ccc(OCCC(=O)OCC(=O)NCc2ccco2)cc1	4	-6	-6	-3	2	4

From PubChem
